Active and inactive are the calls of the source. The rule behind the calls is not given here.
Legend:
LNCaP [1] = test: Antiproliferative activity against androgen-dependent human LNCAP cells after 72 hrs by SRB assay; format: functional, cell-based
Method in brief: (§1)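 SRB assay. Cells were seeded at 3-5 × 10^3 per well in RPMI-1640 with 10% FBS and exposed to a range of concentrations for 72 h; final DMSO was <0.5%. Cells were then fixed in cold 50% TCA for 30 min, stained with 0.04% SRB for 30 min, solubilized in 10 mM Tris base, and read at 515 nm. IC50 is 50% growth inhibition versus untreated control, by log-linear interpolation; mean ± SE of ≥3 independent experiments.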

PC-3 [2] = test: Cytotoxicity against androgen-independent human PC3 cells after 72 hrs by SRB assay; format: functional, cell-based; details: PC-3, 72 h; method in brief: as §1
PC-3 [3] = test: Antiproliferative activity against androgen-independent human PC3 cells after 72 hrs by SRB assay; format: functional, cell-based; method in brief: as §1
LNCaP [4] = test: Cytotoxicity against androgen-dependent human LNCAP cells after 72 hrs by SRB assay; format: functional, cell-based; method in brief: as §1
LNCaP [5] = test: Inhibition of actin based pseudopodia formation in androgen-dependent human LNCAP cells at 40 uM after 48 hrs by DAPI staining based fluorescence microscopy assay; format: functional, cell-based
Method in brief: (§2)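 Cells in RPMI-1640 with 10% FBS were plated on chamber slides for 12 h, then exposed to compound or DMSO for 48 h at 37 °C. Cells were fixed in 4% paraformaldehyde in PBS, nuclei were stained with DAPI, and nuclear and pseudopodia morphology was examined by fluorescence microscopy.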

PC-3 [6] = test: Induction of multinucleation in androgen-dependent human PC3 cells at 40 uM after 48 hrs by DAPI staining based fluorescence microscopy assay; format: functional, cell-based; details: in the assay text read “androgen-independent” for “androgen-dependent”; method in brief: as §2
PC-3 [7] = test: Inhibition of actin based pseudopodia formation in androgen-dependent human PC3 cells at 40 uM after 48 hrs by DAPI staining based fluorescence microscopy assay; format: functional, cell-based; details: in the assay text read “androgen-independent” for “androgen-dependent”; method in brief: as §2
PC-3 [8] = test: Cytotoxicity against androgen-independent human PC3 cells at 100 uM within 48 hrs by SRB assay; format: functional, cell-based
LNCaP [9] = test: Inhibition of actin based pseudopodia formation in androgen-dependent human LNCAP cells at 100 uM after 48 hrs by DAPI staining based fluorescence microscopy assay; format: functional, cell-based
Method in brief: (§3)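 Cells were plated in RPMI-1640 with 10% FBS in chamber slides for 12 h, then exposed to compound or DMSO vehicle for 48 h at 37 °C in 5% CO2. They were fixed with 4% paraformaldehyde in PBS, nuclei were stained with DAPI, and the slides were mounted. Pseudopodia and pseudopodia-like extensions were scored visually by fluorescence microscopy against untreated (DMSO) controls.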

PC-3 [10] = test: Inhibition of actin based pseudopodia formation in androgen-dependent human PC3 cells at 100 uM after 48 hrs by DAPI staining based fluorescence microscopy assay; format: functional, cell-based; method in brief: as §3
PC-3 [11] = test: Induction of nuclear enlargement in androgen-dependent human PC3 cells at 40 uM after 48 hrs by DAPI staining based fluorescence microscopy assay; format: functional, cell-based; details: in the assay text read “androgen-independent” for “androgen-dependent”; method in brief: as §2
PC-3 [12] = test: Induction of multinucleation in androgen-dependent human PC3 cells at 50 uM after 48 hrs by DAPI staining based fluorescence microscopy assay; format: functional, cell-based; details: in the assay text read “androgen-independent” for “androgen-dependent”; method in brief: as §2
[13] = Drug localization in cytosol of androgen-independent human PC3 cells at 50 uM after 48 hrs by DAPI staining based fluorescence microscopy assay; format: ADME, cell-based, PC-3
PC-3 [14] = test: Inhibition of actin based pseudopodia formation in androgen-dependent human PC3 cells at 50 uM after 48 hrs by DAPI staining based fluorescence microscopy assay; format: functional, cell-based; details: in the assay text read “androgen-independent” for “androgen-dependent”; method in brief: as §2
LNCaP [15] = test: Inhibition of actin based pseudopodia formation in androgen-dependent human LNCAP cells at 50 uM after 48 hrs by DAPI staining based fluorescence microscopy assay; format: functional, cell-based; method in brief: as §2
LNCaP [16] = test: Inhibition of actin based pseudopodia formation in androgen-dependent human LNCAP cells at 30 uM after 48 hrs by DAPI staining based fluorescence microscopy assay; format: functional, cell-based; method in brief: as §2
[17] = Drug localization in nucleus of androgen-independent human PC3 cells at 30 uM after 48 hrs by DAPI staining based fluorescence microscopy assay; format: ADME, cell-based; details: pc-3, 48 h
PC-3 [18] = test: Induction of nuclear enlargement in androgen-dependent human PC3 cells at 30 uM after 48 hrs by DAPI staining based fluorescence microscopy assay; format: functional, cell-based; details: in the assay text read “androgen-independent” for “androgen-dependent”; method in brief: as §2
PC-3 [19] = test: Inhibition of actin based pseudopodia formation in androgen-dependent human PC3 cells at 30 uM after 48 hrs by DAPI staining based fluorescence microscopy assay; format: functional, cell-based; details: in the assay text read “androgen-independent” for “androgen-dependent”; method in brief: as §2

Row | Structure (SMILES) | Activity (LNCaP [1]) | IC50 (PC-3 [2]) | Activity (PC-3 [3]) | IC50 (LNCaP [4]) | also measured
1 | COc1cc(/C=C/C(=O)/C=C(O)/C=C/c2ccc(OC(C)(C)C(=O)Nc3ccc([N+](=O)[O-])c(C(F)(F)F)c3)c(OC)c2)ccc1O | Dose-dependent effect | > 100 µM | Dose-dependent effect | > 100 µM | –
2 | COc1ccc(/C=C/C(=O)/C=C(O)/C=C/c2ccc(OC(C)(C)C(=O)Nc3ccc([N+](=O)[O-])c(C(F)(F)F)c3)c(OC)c2)cc1OC | Dose-dependent effect | > 100 µM | Dose-dependent effect | > 100 µM | –
3 | COc1ccc(/C=C/C(=O)/C=C(O)/C=C/c2ccc(OCC(C)(O)C(=O)Nc3ccc([N+](=O)[O-])c(C(F)(F)F)c3)c(OC)c2)cc1OC (stereo not given) | Dose-dependent effect | 39.1 µM | Dose-dependent effect | 41.8 µM | inhibition (LNCaP [5]): Active; Activity (PC-3 [6]): Active; inhibition (PC-3 [7]): Active
4 | CC(O)(CS(=O)(=O)c1ccc(F)cc1)C(=O)Nc1ccc(C#N)c(C(F)(F)F)c1 (racemic) [BICALUTAMIDE] | Dose-dependent effect | 76.4 µM | Dose-dependent effect | 74 µM | Activity (PC-3 [8]): inactive; inhibition (LNCaP [9]): inactive; inhibition (PC-3 [10]): Active
5 | COc1ccc(/C=C/C(=O)/C=C(O)/C=C/c2ccc(OCCCC(=O)Nc3ccc(C#N)c(C(F)(F)F)c3)c(OC)c2)cc1OC | – | > 100 µM | – | 96.3 µM | –
6 | COc1ccc(/C=C/C(=O)C(F)(F)C(=O)/C=C/c2ccc(OC)c(OC)c2)cc1OC | – | 44.3 µM | – | 53.8 µM | –
7 | COc1ccc(/C=C/C(=O)/C=C(O)/C=C/c2ccc(OCCCCCCCCCCC(=O)Nc3ccc(C#N)c(C(F)(F)F)c3)c(OC)c2)cc1OC | – | > 100 µM | – | > 100 µM | –
8 | COc1ccc(/C=C/C(=O)/C=C(O)/C=C/c2ccc(OC(C)(C)C(=O)Nc3ccc(Cl)c(C(F)(F)F)c3)c(OC)c2)cc1OC | Dose-dependent effect | > 100 µM | Dose-dependent effect | > 100 µM | –
9 | CC(C)C(=O)Nc1ccc([N+](=O)[O-])c(C(F)(F)F)c1 [FLUTAMIDE] | Dose-dependent effect | 98.8 µM | Dose-dependent effect | 81.8 µM | Activity (PC-3 [8]): inactive
10 | COc1ccc(/C=C/C(=O)/C=C(O)/C=C/c2ccc(OC)c(OC)c2)cc1OC [DIMETHYLCURCUMIN] | – | 23.7 µM | – | 15.3 µM | –
11 | COc1cc(/C=C/C(=O)/C=C(O)/C=C/c2ccc(OC(C)(C)C(=O)Nc3ccc(C)c(C(F)(F)F)c3)c(OC)c2)ccc1O | Dose-dependent effect | > 100 µM | Dose-dependent effect | > 100 µM | –
12 | COc1cc(/C=C/C(O)=C/C(=O)/C=C/c2ccc(OC)c(OC)c2)ccc1O [METHYLCURCUMIN] | – | 33.1 µM | – | 47 µM | inhibition (LNCaP [5]): Active; Activity (PC-3 [11]): Active; inhibition (PC-3 [7]): Active
13 | COc1ccc(/C=C/C(=O)/C=C(O)/C=C/c2ccc(OCC(C)(O)C(=O)Nc3ccc(C#N)c(C(F)(F)F)c3)c(OC)c2)cc1OC (stereo not given) | Dose-dependent effect | 100 µM | Dose-dependent effect | 73 µM | –
14 | COc1cc(/C=C/C(=O)/C=C(O)/C=C/c2ccc(OC(C)(C)C(=O)Nc3ccc(C#N)c(C(F)(F)F)c3)c(OC)c2)ccc1O | Dose-dependent effect | 48.1 µM | Dose-dependent effect | 55 µM | Activity (PC-3 [12]): Active; Drug uptake [13]: Active; inhibition (PC-3 [14]): Active; inhibition (LNCaP [15]): Active
15 | COc1cc(/C=C/C(=O)CC(=O)/C=C/c2ccc(O)c(OC)c2)ccc1O [CURCUMIN] | – | 36 µM | – | 36.4 µM | inhibition (LNCaP [16]): Active; Drug uptake [17]: Active; Activity (PC-3 [18]): Active; inhibition (PC-3 [19]): Active
16 | COc1ccc(/C=C/C(=O)/C=C(O)/C=C/c2ccc(OC(C)(C)C(=O)Nc3ccc(C#N)c(C(F)(F)F)c3)c(OC)c2)cc1OC | Dose-dependent effect | > 100 µM | Dose-dependent effect | > 100 µM | –
17 | COc1ccc(/C=C/C(=O)/C(F)=C(O)/C=C/c2ccc(OC)c(OC)c2)cc1OC | – | 17.7 µM | – | 27.3 µM | –
18 | COc1cc(/C=C/C(=O)/C=C(O)/C=C/c2ccc(OC(C)(C)C(=O)Nc3ccc(Cl)c(C(F)(F)F)c3)c(OC)c2)ccc1O | Dose-dependent effect | > 100 µM | Dose-dependent effect | > 100 µM | –
19 | COc1cc(/C=C/C(=O)/C=C(O)/C=C/c2ccc(OC(C)(C)C(=O)Nc3ccc(F)c(C(F)(F)F)c3)c(OC)c2)ccc1O | Dose-dependent effect | 52.1 µM | Dose-dependent effect | 54.8 µM | –

Reference: ChEMBL document CHEMBL2046304, “Antitumor agents 290. Design, synthesis, and biological evaluation of new LNCaP and PC-3 cytotoxic curcumin analogs conjugated with anti-androgens” (Bioorg Med Chem, 2012)
